One data set concerns Enterococcus faecalis. The data set is described as follows: In vitro antibacterial activity. The conditions noted are these: Enterococcus faecalis strains; CLSI guidelines; range over strains. It counts as cell-based.
For data set [1] the following is noted: in water, compared with NOS‐R at pH 6.0; ref Zhao et al., 2023; cited from earlier work.
The next data set relates to Enterococcus faecium. As to the kind of experiment: In vitro antibacterial activity. The conditions noted are these: Enterococcus faecium strains; CLSI guidelines; range over strains. The class given is cell-based.
Data set [2] in a line: Aqueous solubility at pH 5.0 to 7.0. It counts as physicochemical. The conditions noted are these: pH 6, water. The method in brief: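 Test compound quantified by HPLC against a standard curve (31.25–1000 ng/mL), with linear regression of peak area against concentration. Aqueous solubility was determined in solutions of pH 5.0 to 7.0, following a previously described method.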

The test system of a further data set is MRSA infection. The data set is described as follows: In vivo protection of mice infected with MRSA. The conditions noted are these: data not shown.
For the next data set, the system named is MRSE. The data set is described as follows: In vitro antibacterial activity. It counts as cell-based, methicillin‐resistant Staphylococcus epidermidis. The settings on record: MRSE strains; CLSI guidelines; range over strains.
The subject of the next data set is MRSA. The data set is described as follows: In vitro antibacterial activity. The class given is cell-based, methicillin‐resistant Staphylococcus aureus. The conditions noted are these: MRSA strains; CLSI guidelines; range over strains.
Data set [3] concerns MRSA, MRSE, Enterococcus faecalis and Enterococcus faecium. The data set is described as follows: In vitro antibacterial activity, MIC range over all tested pathogens. It counts as cell-based. The conditions noted are these: E. faecalis and E. faecium strains.
A further data set deals with SrGT822. The data set is described as follows: Substrate spectrum of SrGT822. It counts as biochemical, Streptomyces sp. 147326. The settings on record: dTDP‐L‐rhamnose as donor; LC-MS analysis; products not purified. The method, boiled down: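 SrGT822 from Streptomyces sp. 147326 carried a C-terminal His-tag in pET22b(+). It was expressed in E. coli BL21(DE3) with 0.5 mM IPTG at 20°C for 12 h and purified by nickel affinity. Seventeen compounds from various classes were tested as acceptors, with dTDP-L-rhamnose as donor, under the optimized reaction parameters.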

In brackets after ≈: the same amount, converted by molar mass. Entries after “also recorded” stand apart in the source; their conditions may differ.

For `C=C(NC(=O)c1csc(-c2nc3c(cc2O)-c2nc(cs2)C(=O)NC(C(C)O)C(=O)N/C(=C\C)c2nc(cs2)C(=O)NC2CC(O)C(=O)OCc4cccc5[nH]c(c(C)c45)C(=O)SCC(NC(=O)c4csc2n4)c2nc-3cs2)n1)C(N)=O` (stereo not shown) [NOS, Nosiheptide], the MIC with Enterococcus faecalis and in the data set with Enterococcus faecium was 0.0078 to 0.0156 µg/mL each time. In addition, the aqueous solubility in [1] is 0.0283 µg/mL (≈ 0.0232 µM).
The compound `C=C(NC(=O)c1csc(-c2nc3c(cc2O[C@@H]2O[C@@H](C)[C@H](O)[C@@H](O)[C@H]2O)-c2nc(cs2)C(=O)NC(C(C)O)C(=O)N/C(=C\C)c2nc(cs2)C(=O)NC2CC(O)C(=O)OCc4cccc5[nH]c(c(C)c45)C(=O)SCC(NC(=O)c4csc2n4)c2nc-3cs2)n1)C(N)=O` (stereo partly shown) [NOS‐R] registered a solubility in data set [2] of 0.526 µg/mL (≈ 0.384 µM). For the same compound, the MIC with Enterococcus faecalis fell in the range of 0.0078 to 0.0156 µg/mL; in the data set on MRSE, 0.03125 to 0.0625 µg/mL; with MRSA, 0.03125 to 0.0625 µg/mL; against Enterococcus faecium it was 0.0078 to 0.0156 µg/mL. Moreover, the “in vivo protection against MRSA infection” value in the data set on MRSA infection is reported as “new protective effect against MRSA infection in mice; also recorded: potential in vivo protection”. For the same compound, the “MIC values against all the tested pathogens” value in [3] was 0.0078 to 0.0625 µg/mL.
For `CN[C@H](CC(C)C)C(=O)N[C@H]1C(=O)N[C@@H](CC(N)=O)C(=O)N[C@H]2C(=O)N[C@H]3C(=O)N[C@H](C(=O)N[C@H](C(=O)O)c4cc(O)cc(O)c4-c4cc3ccc4O)[C@H](O)c3ccc(c(Cl)c3)Oc3cc2cc(c3O[C@@H]2O[C@H](CO)[C@@H](O)[C@H](O)[C@H]2O[C@H]2C[C@](C)(N)[C@H](O)[C@H](C)O2)Oc2ccc(cc2Cl)[C@H]1O` [Vancomycin], the MIC was in the range of 1 to 2 µg/mL in the data set with Enterococcus faecalis, 0.125 to 1 µg/mL against MRSE, 0.25 to 2 µg/mL in the data set with MRSA and 1 to 2 µg/mL in the data set with Enterococcus faecium. Besides, the “MIC values against all the tested pathogens” value in data set [3] was in the range of 0.125 to 2 µg/mL.
Regarding nocathiacin I [compound 17], the “conversion rate (monorhamnosylation as a substrate of SrGT822)” value with SrGT822 was “below 60%”.

For orientation: MIC means the lowest concentration found to suppress growth. In general, aqueous solubility refers to how much of the substance goes into solution per volume. The solubility is the concentration that dissolves in the medium under given conditions.

These data come from PMC10832541 (Microbial Biotechnology, 2024).
